Source: PubChem
Hits are enriched below; roughly 5.2% of the tested compounds scored in any of these assays.
M18AAP inhibitor = PfM18AAP enzyme inhibition; recombinant PfM18AAP, H-Glu-NHMec fluorogenic cleavage; inhibition, % at 7.35 µM; 290,000 tested, 1.2% active; AID 1822;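 active = inhibition above the campaign mean inhibition over all tested compounds plus 3 SD, cut at about 28% in these data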
NS3 helicase inh = HCV NS3 helicase inhibition | inhibition, % at 10.9 µM | 290,000 tested, 0.56% active | NS3 helicase DNA unwinding, Cy5 molecular beacon fluorescence;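 active = inhibition above the mean of all tested compounds plus 3 SD, set per campaign, cut at about 35% in these data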
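assay system = NS3 helicase fragment of HCV | buffer or medium = MOPS pH 6.5, MgCl2, DTT, Tween20, BSA | timing = 60 min unwinding reaction at 25 °C after ATP addition | signal = Cy5 beacon fluorescence read at start and 1 h | read-out basis = % inhibition of unwinding | control set = low DMSO, high thioflavine S at 110 µM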
ALR H2O2 inh = inhibitors of human sulfhydryl oxidase ALR. P55789. purified ALR, DTT oxidation, H2O2 HRP-luminol luminescence. inhibition, % (no concentration beside the values). 290,000 tested, 3.8% active;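 active = mean replicate inhibition above about 79%, with every replicate also reaching it, limit read from the data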
Target sequence (P55789 whole entry, looked up): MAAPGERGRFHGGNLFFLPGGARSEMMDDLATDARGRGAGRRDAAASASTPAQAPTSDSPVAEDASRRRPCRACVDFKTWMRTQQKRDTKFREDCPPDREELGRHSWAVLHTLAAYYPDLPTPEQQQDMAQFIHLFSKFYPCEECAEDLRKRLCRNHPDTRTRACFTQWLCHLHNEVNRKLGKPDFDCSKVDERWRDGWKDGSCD
ZTA counter = counter-screen for EBNA-1 inhibitors: inhibitors of Epstein-Barr virus ZTA; inhibition, % at 11 µM; ZTA-DNA binding, fluorescence polarization; P03206; 320,000 tested, 0.15% active; AID 2234; in the data active = inhibition above about 33%
Target sequence (P03206 whole entry, looked up): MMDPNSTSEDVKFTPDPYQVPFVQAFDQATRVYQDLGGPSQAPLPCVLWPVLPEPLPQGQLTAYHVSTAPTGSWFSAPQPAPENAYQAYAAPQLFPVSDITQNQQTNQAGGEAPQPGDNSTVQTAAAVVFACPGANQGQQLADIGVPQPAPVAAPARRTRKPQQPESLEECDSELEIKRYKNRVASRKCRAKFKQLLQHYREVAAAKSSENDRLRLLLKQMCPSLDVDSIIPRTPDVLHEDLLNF
HCV core dimer = blocks dimerization of HCV core protein; TR-FRET GST/Flag-core106 dimerization, 1536-well; inhibition, % at 5 µM; 300,000 tested, 0.33% active; AID 1899;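 active = inhibition above the mean of all tested compounds plus 3 SD, set per screening campaign, cut at about 45% in these data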
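Material: Tagged HCV core106 pair (GST and Flag) | Amount: GST-core106 13.5 nM, Flag-core106 17 nM | Medium: KF-containing HEPES buffer, pH 7.45, DTT, CHAPS, BSA | Reagent: Eu donor and XL665 acceptor anti-tag antibodies | Schedule: 4 h at 22.5 °C | Technique: Time-resolved FRET, ex 340 nm, em 617 and 671 nm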
EBNA-1 inhibitor = blocks EBNA-1 binding to DNA | EBNA-1 DNA binding, fluorescence polarization | 300,000 tested, 0.34% active | inhibition, % at 14.8 µM; in the data active = inhibition above about 28%
Hits are given with their value.

O=C(Sc1nnc(-c2ccccc2)o1)N1c2ccccc2Sc2ccccc21 was read as M18AAP inhibitor inactive, NS3 helicase inh inactive, ALR H2O2 inh 93, ZTA counter inactive, HCV core dimer inactive and EBNA-1 inhibitor inactive.
For Cc1ccc(N2CCN(C(=O)N3CCCC3)CC2)cc1C the results were M18AAP inhibitor inactive, NS3 helicase inh inactive, ALR H2O2 inh 96, ZTA counter inactive, HCV core dimer inactive and EBNA-1 inhibitor inactive.
Screening COc1cc(/C=N/NC(=O)CSc2ccccn2)ccc1O returned M18AAP inhibitor inactive, NS3 helicase inh inactive, ALR H2O2 inh 98, ZTA counter inactive, HCV core dimer inactive and EBNA-1 inhibitor inactive.
O=C(CNC(=O)c1ccc(Br)cc1)NCC(=O)OCC(=O)c1ccc(F)cc1 was read as M18AAP inhibitor inactive, NS3 helicase inh inactive and ALR H2O2 inh inactive.
`CCCCN(C(C)=O)c1ccc(S(=O)(=O)NC2=NCCCCC2)cc1NC(C)=O` gave ALR H2O2 inh inactive.
For COCCCn1c(SCC(=O)NCc2ccco2)nc2sc3c(c2c1=O)CCC3 the results were M18AAP inhibitor inactive, NS3 helicase inh inactive, ALR H2O2 inh 93.7, ZTA counter inactive, HCV core dimer inactive and EBNA-1 inhibitor inactive.
Screening CCCc1cc(=O)oc2cc(OC(=O)CN3C(=O)NC4(CCCC4)C3=O)ccc12 returned ALR H2O2 inh inactive, ZTA counter inactive, HCV core dimer inactive and EBNA-1 inhibitor inactive.
Screening CC[n+]1c(/C=C(\C)OC)sc2ccccc21 returned M18AAP inhibitor inactive and NS3 helicase inh inactive.
For CCOC(=O)CSc1nc2cc(C(=O)OC)ccc2c(=O)n1CCN1CCOCC1 the results were M18AAP inhibitor inactive, NS3 helicase inh inactive, ZTA counter inactive, HCV core dimer inactive and EBNA-1 inhibitor inactive.
Screening Cc1cc(Br)ccc1NC(=O)C1CCN(S(=O)(=O)c2cnc[nH]2)CC1 returned M18AAP inhibitor inactive, NS3 helicase inh inactive, ALR H2O2 inh inactive, ZTA counter inactive, HCV core dimer inactive and EBNA-1 inhibitor inactive.
For COC(=O)c1ccc(NC(=O)c2ccc(F)cc2)o1 the results were M18AAP inhibitor inactive, NS3 helicase inh inactive, ALR H2O2 inh inactive, ZTA counter inactive, HCV core dimer inactive and EBNA-1 inhibitor inactive.
Screening CCC(C)NC(=O)c1ccccc1NC(=O)c1ccc(CSc2ccc(C)cc2)cc1 (stereo not given) returned M18AAP inhibitor inactive, NS3 helicase inh inactive, ALR H2O2 inh 99, ZTA counter inactive, HCV core dimer inactive and EBNA-1 inhibitor inactive.
Nc1cc(=O)[nH]c(SCC(=O)N2N=C(c3ccc(Cl)cc3)CC2c2ccco2)n1 (stereo not given) was read as M18AAP inhibitor inactive, NS3 helicase inh inactive, ALR H2O2 inh inactive, ZTA counter inactive, HCV core dimer 49 and EBNA-1 inhibitor inactive.
Screening Cc1ccc(Cl)cc1NC(=O)CN1CCN(S(=O)(=O)N2CCC(C)CC2)CC1 returned M18AAP inhibitor inactive, NS3 helicase inh inactive, ALR H2O2 inh inactive, ZTA counter inactive, HCV core dimer inactive and EBNA-1 inhibitor inactive.
For O=C1CSC(c2cccc([N+](=O)[O-])c2)N1c1ccccc1 (stereo not given) the results were M18AAP inhibitor inactive, NS3 helicase inh inactive, ALR H2O2 inh 98, ZTA counter inactive, HCV core dimer inactive and EBNA-1 inhibitor inactive.
`CC1CCCC(NC(=O)COC(=O)CSc2ccc3ccccc3c2)C1C` (stereo not given) gave M18AAP inhibitor inactive, NS3 helicase inh inactive, ALR H2O2 inh 99.0, ZTA counter inactive, HCV core dimer inactive and EBNA-1 inhibitor inactive.
For Cc1c(NC(=S)/C=C2\N(C)c3ccccc3C2(C)C)c(=O)n(-c2ccccc2)n1C the results were M18AAP inhibitor inactive, NS3 helicase inh inactive, ALR H2O2 inh 95, ZTA counter inactive, HCV core dimer inactive and EBNA-1 inhibitor inactive.
`Cc1ccc(NC(=O)CSC2=C(C#N)C(c3ccco3)C3=C(CC(C)(C)CC3=O)N2)cc1` (stereo not given) gave M18AAP inhibitor inactive, NS3 helicase inh inactive, ALR H2O2 inh 98.3, ZTA counter inactive, HCV core dimer inactive and EBNA-1 inhibitor inactive.
For COC(=O)c1ccn(CC(=O)NC2CCCCC2)n1 the results were M18AAP inhibitor inactive, NS3 helicase inh inactive, ALR H2O2 inh 94, ZTA counter inactive, HCV core dimer inactive and EBNA-1 inhibitor inactive.
Screening Cc1cccc(C(=O)OCC(=O)Nc2ccc3c(c2)OCCO3)c1O returned ZTA counter inactive.
Cc1cccc(/C(N)=N/OC(=O)c2ccc3c(c2)OCO3)c1 was read as M18AAP inhibitor inactive, NS3 helicase inh inactive, ALR H2O2 inh 97.2, ZTA counter inactive, HCV core dimer inactive and EBNA-1 inhibitor inactive.
